According to ChEMBL document CHEMBL4340525, “Tumor-Targeted Delivery of 6-Diazo-5-oxo-l-norleucine (DON) Using Substituted Acetylated Lysine Prodrugs” (J Med Chem, 2019):

Columns and labels:
[1] = Stability in human liver S9 fraction assessed as parent compound remaining at 1 uM measured after 1 hr by LC-MS/MS analysis; format: ADME, subcellular; conditions: read-out: Stability
Procedure, shortened: (§1)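 Human liver microsomes (0.2 mg/mL protein) or S9 fraction (0.5 mg/mL) were incubated with prodrug at 1 µM final, 37 °C, 1 h with shaking. Reactions were quenched in triplicate with three volumes acetonitrile containing losartan. Parent remaining was taken from analyte/internal-standard peak-area ratio by UHPLC-MS/MS.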

[2] = Stability in human liver microsomes assessed as parent compound remaining at 1 uM measured after 1 hr by LC-MS/MS analysis; format: ADME, Microsome; conditions: read-out: Stability; procedure, shortened: as §1
[3] = Stability in swine jejunum assessed as parent compound remaining at 20 uM measured after 1 hr by LC-MS/MS analysis; format: ADME, tissue-based, Sus scrofa; conditions: pig
Procedure, shortened: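 Washed swine jejunum was diluted 10-fold in 0.1 M potassium phosphate buffer and probe-sonicated. Prodrug was spiked at 20 µM final and incubated 1 h at 37 °C with orbital shaking. Triplicate quench in acetonitrile with losartan internal standard. Percent parent remaining by LC-MS/MS peak-area ratio.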

[4] = Stability in human plasma suspended with human P493B cells at 20 uM measured after 1 hr by LC-MS/MS analysis; format: ADME, cell-free
Procedure, shortened: (§2)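 Cells were grown in RPMI 1640 with 10% FBS, washed in DPBS and resuspended in human plasma at 10 million cells/mL. After 5 min preincubation at 37 °C, compound was added at 20 µM final for 1 h. The mix was centrifuged at 10 000g and the washed pellet and plasma were quantified separately. DON was read by LC-MS/MS after dabsyl chloride derivatisation, intact prodrug directly. Standard curves were made in naive cells or plasma.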

[5] = Stability in human plasma suspended with human P493B cells at 20 uM by LC-MS/MS analysis; format: ADME; conditions: TDE = time-dependent effect; procedure, shortened: as §2
[6] = Drug level in human P493B cells suspended in human plasma assessed as tumor cell to plasma ratio by measuring 6-diazo-5-oxo-L-norleucine formation at 20 uM measured after 1 hr by LC-MS/MS analysis; format: ADME, cell-based; procedure, shortened: as §2
[7] = Prodrug conversion in human H69 cells suspended in human plasma assessed as 6-diazo-5-oxo-L-norleucine formation at 20 uM measured after 1 hr by LC-MS/MS analysis; format: ADME, cell-based; conditions: nci-h69, 1 h; procedure, shortened: as §2
[8] = target: Histone deacetylase 2 (Homo sapiens, UniProt Q92769); experiment: Stability of the compound assessed as recombinant human HDAC2-mediated compound hydrolysis by measuring parent compound remaining at 1 uM measured after 3 hrs by UHPLC-MS analysis; format: ADME
Procedure, shortened: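 Compound at 1 µM was incubated at 37 °C with shaking in 50 mM MES pH 6 with 5 mM DTT. Recombinant human enzyme final levels: HDAC2 10 µg/mL, cathepsin B 1 µg/mL, cathepsin L 0.1 µg/mL, alone or cathepsins B+L combined. Aliquots were quenched in methanol with losartan at 0.25, 0.5, 1 and 3 h. Parent remaining by Q-TOF LC-MS.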

[9] = Ratio of 6-diazo-5-oxo-L-norleucine EC50 to test compound EC50 for human P493B cells; format: functional
[10] = Stability of the compound in CES1-deficient C57BL/6 mouse plasma measured after 60 mins by UHPLC-MS analysis; format: ADME, cell-free; conditions: 1 h
[11] = Stability of the compound in wild-type C57BL/6 mouse plasma measured after 60 mins by UHPLC-MS analysis; format: ADME, cell-free; conditions: 1 h
[12] = Cmax in CES1-deficient C57BL/6 mouse plasma implanted with mouse EL4 cells at 3.2 mg/kg, sc administered as single dose by LC-MS/MS analysis; format: ADME, organism-based; design: dose 3.2 mg/kg, route subcutaneous
Procedure, shortened: (§3)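 Male and female C57BL/6 CES1-/- mice, 6–8 weeks old, carried flank EL4 tumours from SC injection of 1 × 10^6 cells in PBS. Dosing began at about 400 mm3 mean tumour volume. Each mouse got one SC dose of 3.2 mg/kg (1 mg/kg DON equivalent) in ethanol/Tween 80/saline 5:10:85. Plasma, jejunum and tumour were taken at set times, n = 3 per time point. Prodrug and dabsyl-derivatised DON were measured by LC-MS/MS. Noncompartmental analysis: Cmax and Tmax observed, AUClast by log-linear trapezoidal rule.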

[13] = Cmax in CES1-deficient C57BL/6 mouse tumor implanted with mouse EL4 cells at 3.2 mg/kg, sc administered as single dose by LC-MS/MS analysis; format: ADME, organism-based, Neoplasm; design: dose 3.2 mg/kg, route subcutaneous; conditions: in vivo; procedure, shortened: as §3
[14] = Cmax in CES1-deficient C57BL/6 mouse jejunum implanted with mouse EL4 cells at 3.2 mg/kg, sc administered as single dose by LC-MS/MS analysis; format: ADME, organism-based; design: dose 3.2 mg/kg, route subcutaneous; conditions: in vivo, BLD = below limit of detection; procedure, shortened: as §3
[15] = Tmax in CES1-deficient C57BL/6 mouse plasma implanted with mouse EL4 cells at 3.2 mg/kg, sc administered as single dose by LC-MS/MS analysis; format: ADME, organism-based; procedure, shortened: as §3
[16] = AUC (0 to t) in CES1-deficient C57BL/6 mouse plasma implanted with mouse EL4 cells at 3.2 mg/kg, sc administered as single dose by LC-MS/MS analysis; format: ADME, organism-based; procedure, shortened: as §3
[17] = AUC (0 to t) in CES1-deficient C57BL/6 mouse tumor implanted with mouse EL4 cells at 3.2 mg/kg, sc administered as single dose by LC-MS/MS analysis; format: ADME, organism-based, Neoplasm; conditions: in vivo; procedure, shortened: as §3
[18] = Cmax in CES1-deficient C57BL/6 mouse tumor implanted with mouse EL4 cells assessed as 6-diazo-5-oxo-L-norleucine level at 3.2 mg/kg, sc administered as single dose by LC-MS/MS analysis; format: ADME, organism-based, Neoplasm; design: dose 3.2 mg/kg, route subcutaneous; conditions: in vivo; procedure, shortened: as §3
[19] = Tmax in CES1-deficient C57BL/6 mouse plasma implanted with mouse EL4 cells assessed as 6-diazo-5-oxo-L-norleucine level at 3.2 mg/kg, sc administered as single dose by LC-MS/MS analysis; format: ADME, organism-based; conditions: in vivo; procedure, shortened: as §3
[20] = Tmax in CES1-deficient C57BL/6 mouse tumor implanted with mouse EL4 cells assessed as 6-diazo-5-oxo-L-norleucine level at 3.2 mg/kg, sc administered as single dose by LC-MS/MS analysis; format: ADME, organism-based, Neoplasm; conditions: in vivo; procedure, shortened: as §3
[21] = Tmax in CES1-deficient C57BL/6 mouse jejunum implanted with mouse EL4 cells assessed as 6-diazo-5-oxo-L-norleucine level at 3.2 mg/kg, sc administered as single dose by LC-MS/MS analysis; format: ADME, organism-based; conditions: in vivo; procedure, shortened: as §3
[22] = Ratio of AUC (0 to t) in tumor to plasma of CES1-deficient C57BL/6 mouse implanted with mouse EL4 cells assessed as 6-diazo-5-oxo-L-norleucine level at 3.2 mg/kg, sc administered as single dose by LC-MS/MS analysis; format: ADME, organism-based; conditions: tumour
Procedure, shortened: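 Tissue-to-tissue ratios of DON AUClast came from noncompartmental analysis. EL4-bearing CES1-/- C57BL/6 mice received one SC dose of 3.2 mg/kg (1 mg/kg DON equivalent) in ethanol/Tween 80/saline 5:10:85. Tumour, jejunum and plasma were sampled over time, n = 3 mice per time point. DON was read by LC-MS/MS after dabsyl chloride derivatisation.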

[23] = Stability in mouse plasma assessed as parent compound remaining at 20 uM measured after 1 hr by LC-MS/MS analysis
[24] = Stability in swine plasma assessed as parent compound remaining at 20 uM measured after 1 hr by LC-MS/MS analysis; conditions: Sus scrofa, pig

Sequence of Histone deacetylase 2 (Q92769 whole entry): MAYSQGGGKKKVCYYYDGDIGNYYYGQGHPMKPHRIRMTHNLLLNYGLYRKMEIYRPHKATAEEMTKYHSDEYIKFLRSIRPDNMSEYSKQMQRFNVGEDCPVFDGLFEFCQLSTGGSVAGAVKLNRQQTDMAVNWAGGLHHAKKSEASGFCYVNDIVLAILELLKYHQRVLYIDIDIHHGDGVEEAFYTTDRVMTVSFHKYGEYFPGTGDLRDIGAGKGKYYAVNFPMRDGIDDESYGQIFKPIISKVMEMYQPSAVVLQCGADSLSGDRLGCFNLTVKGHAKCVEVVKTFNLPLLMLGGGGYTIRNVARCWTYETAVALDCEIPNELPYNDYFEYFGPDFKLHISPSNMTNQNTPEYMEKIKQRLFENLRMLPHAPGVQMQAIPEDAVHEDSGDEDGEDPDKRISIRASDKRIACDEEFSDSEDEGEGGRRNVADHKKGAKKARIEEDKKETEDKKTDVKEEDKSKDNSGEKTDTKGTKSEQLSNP

## CC(=O)NCCCC[C@H](NC(=O)C12CC3CC(CC(C3)C1)C2)C(=O)N[C@@H](CCC(=O)C=[N+]=[N-])C(=O)OC(C)C
[1]
  remaining at 1 h, 1 µM: 100%
[2]
  remaining at 1 h, 1 µM: 100%
[3]
  Stability: > 50%
[4]
  Stability: Stable
[5]
  Stability: Tde
[6]
  Ratio: 22
[7]
  Drug metabolism: 9.95 µM
[8]
  Stability: > 95%
[9]
  Ratio EC50: 2
[10]
  Stability: Stable
[11]
  Stability: Unstable
[12]
  Cmax: 820 nM
[13]
  Cmax: 0.05 nmol/g
[14]
  Cmax: Bld
[15]
  Tmax: 15 min
[16]
  AUC(0-t): 0.4 µM·h
[17]
  AUCt: 0.03 nmol·h/g
[18]
  Cmax: 1.55 nmol/g
[19]
  Tmax: 30 min
[20]
  Tmax: 60 min
[21]
  Tmax: 30 min
[22]
  Ratio AUC: 5
[23]
  Stability: 0%
[24]
  Stability: 108%
